# Source: ChEMBL document CHEMBL1140780, “The expedient synthesis of 1,5-benzothiazepines as a family of cytotoxic drugs” (Bioorg Med Chem Lett, 2008)
# Tested on: LoVo
# Test: Photocytotoxicity against human LoVo cells irradiated with 1.25 J cm^-2 ultraviolet radiation after 72 hrs by MTT assay
# Format: functional
# Settings: light or radiation study
# In short: (§1)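 Culture media, each with penicillin G, streptomycin and 10% FBS: HL-60 in RPMI-1640, NCTC 2544 in DMEM, LoVo in Ham's F12. Seeding was 8 × 10³ HL-60 or 5 × 10³ NCTC 2544/LoVo cells per well, 18 h at 37 °C. Drug in DMSO diluted with HBSS pH 7.2 was added for 30 min at 37 °C, then UVA applied (dose measured at 365 nm). Medium was replaced, 72 h incubation, MTT read-out. GI50 is the concentration giving 50% growth inhibition.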
row,Structure (SMILES),GI50
1,Cc1cc(F)ccc1C1=Nc2c(F)cccc2SC(C(=O)O)C1 (stereo not given),3.8 µM
2,Cc1cc(F)ccc1C1=Nc2c(Cl)cccc2SC(C(=O)O)C1 (stereo not given),16.8 µM
3,COc1cccc2c1C(=O)c1c(O)c3c(c(O)c1C2=O)C[C@@](O)(C(=O)CO)C[C@@H]3O[C@H]1C[C@H](N)[C@H](O)[C@H](C)O1 [DOXORUBICIN],8.54 µM
4,Cc1cc(F)ccc1C1=Nc2c(Br)cccc2SC(C(=O)O)C1 (stereo not given),> 20 µM

# Tested on: HL-60
# Test: Photocytotoxicity against human HL60 cells irradiated with 1.25 J cm^-2 ultraviolet radiation after 72 hrs by MTT assay
# Format: functional
# Settings: HL-60, light or radiation study
# In short: as §1
row,Structure (SMILES),GI50
1,Cc1cc(F)ccc1C1=Nc2c(F)cccc2SC(C(=O)O)C1 (stereo not given),6.6 µM
2,Cc1cc(F)ccc1C1=Nc2c(Cl)cccc2SC(C(=O)O)C1 (stereo not given),> 10 µM
3,COc1cccc2c1C(=O)c1c(O)c3c(c(O)c1C2=O)C[C@@](O)(C(=O)CO)C[C@@H]3O[C@H]1C[C@H](N)[C@H](O)[C@H](C)O1 [DOXORUBICIN],2.36 µM
4,Cc1ccc2c(c1)SC(C(=O)O)CC(c1ccc(F)cc1C)=N2 (stereo not given),> 10 µM
5,Cc1cc(F)ccc1C1=Nc2ccc(Cl)cc2SC(C(=O)O)C1 (stereo not given),> 10 µM
6,COc1ccc2c(c1)SC(C(=O)O)CC(c1ccc(F)cc1C)=N2 (stereo not given),> 10 µM
7,Cc1cc(F)ccc1C1=Nc2c(Br)cccc2SC(C(=O)O)C1 (stereo not given),2.5 µM

# Tested on: not listed separately
# Test: Photocytotoxicity against human NCTC 2544 cells irradiated with 2.5 J cm^-2 ultraviolet radiation after 72 hrs by MTT assay
# Format: cell-based
# Settings: not given
# In short: as §1
row,Structure (SMILES),GI50 at 72 h
1,Cc1cc(F)ccc1C1=Nc2c(F)cccc2SC(C(=O)O)C1 (stereo not given),2.6 µM
2,Cc1cc(F)ccc1C1=Nc2c(Cl)cccc2SC(C(=O)O)C1 (stereo not given),6.9 µM
3,COc1cccc2c1C(=O)c1c(O)c3c(c(O)c1C2=O)C[C@@](O)(C(=O)CO)C[C@@H]3O[C@H]1C[C@H](N)[C@H](O)[C@H](C)O1 [DOXORUBICIN],1.32 µM
4,Cc1cc(F)ccc1C1=Nc2c(Br)cccc2SC(C(=O)O)C1 (stereo not given),> 20 µM

# Tested on: not listed separately
# Test: Photocytotoxicity against human NCTC 2544 cells irradiated with 1.25 J cm^-2 ultraviolet radiation after 72 hrs by MTT assay
# Format: cell-based
# Settings: not given
# In short: as §1
row,Structure (SMILES),GI50 at 72 h
1,Cc1cc(F)ccc1C1=Nc2c(F)cccc2SC(C(=O)O)C1 (stereo not given),7 µM
2,Cc1cc(F)ccc1C1=Nc2c(Cl)cccc2SC(C(=O)O)C1 (stereo not given),> 20 µM
3,COc1cccc2c1C(=O)c1c(O)c3c(c(O)c1C2=O)C[C@@](O)(C(=O)CO)C[C@@H]3O[C@H]1C[C@H](N)[C@H](O)[C@H](C)O1 [DOXORUBICIN],3.04 µM
4,Cc1cc(F)ccc1C1=Nc2c(Br)cccc2SC(C(=O)O)C1 (stereo not given),> 20 µM

# Tested on: HL-60
# Test: Photocytotoxicity against human HL60 cells irradiated with 2.5 J cm^-2 ultraviolet radiation after 72 hrs by MTT assay
# Format: functional
# Settings: HL-60, light or radiation study
# In short: as §1
row,Structure (SMILES),GI50
1,Cc1cc(F)ccc1C1=Nc2c(F)cccc2SC(C(=O)O)C1 (stereo not given),0.8 µM
2,Cc1cc(F)ccc1C1=Nc2c(Cl)cccc2SC(C(=O)O)C1 (stereo not given),6.9 µM
3,COc1cccc2c1C(=O)c1c(O)c3c(c(O)c1C2=O)C[C@@](O)(C(=O)CO)C[C@@H]3O[C@H]1C[C@H](N)[C@H](O)[C@H](C)O1 [DOXORUBICIN],1.45 µM
4,Cc1ccc2c(c1)SC(C(=O)O)CC(c1ccc(F)cc1C)=N2 (stereo not given),10 µM
5,Cc1cc(F)ccc1C1=Nc2ccc(Cl)cc2SC(C(=O)O)C1 (stereo not given),6.8 µM
6,COc1ccc2c(c1)SC(C(=O)O)CC(c1ccc(F)cc1C)=N2 (stereo not given),10 µM
7,Cc1cc(F)ccc1C1=Nc2c(Br)cccc2SC(C(=O)O)C1 (stereo not given),0.9 µM

# Tested on: LoVo
# Test: Photocytotoxicity against human LoVo cells irradiated with 2.5 J cm^-2 ultraviolet radiation after 72 hrs by MTT assay
# Format: functional
# Settings: light or radiation study
# In short: as §1
row,Structure (SMILES),GI50
1,Cc1cc(F)ccc1C1=Nc2c(F)cccc2SC(C(=O)O)C1 (stereo not given),1.94 µM
2,Cc1cc(F)ccc1C1=Nc2c(Cl)cccc2SC(C(=O)O)C1 (stereo not given),9.8 µM
3,COc1cccc2c1C(=O)c1c(O)c3c(c(O)c1C2=O)C[C@@](O)(C(=O)CO)C[C@@H]3O[C@H]1C[C@H](N)[C@H](O)[C@H](C)O1 [DOXORUBICIN],5.48 µM
4,Cc1cc(F)ccc1C1=Nc2c(Br)cccc2SC(C(=O)O)C1 (stereo not given),13.2 µM
